The target in series [1] is PbIMPDH-A (IMPDH-A from Penicillium brevicompactum) (Penicillium brevicompactum, UniProt A0A9W9QLZ9). The series is described as follows: IMPDH enzyme assay. It counts as biochemical.
Series [2] deals with PbIMPDH-B (IMPDH-B from P. brevicompactum) (Penicillium brevicompactum, UniProt F1DBB2). The series is described as follows: biochemical.
Series [3] deals with PbIMPDH-A Tyr411 substituted with Phe (Penicillium brevicompactum, UniProt A0A9W9QLZ9, Y425F). The series is described as follows: MPA inhibition of PbIMPDH-A variant 411*. It counts as biochemical. The following applies: read-out: IC50, 411*, PbIMPDH-A Tyr411 to Phe.
Series [4] deals with PbIMPDH-B Phe411 substituted with Tyr (Penicillium brevicompactum, UniProt F1DBB2, F415Y). The series is described as follows: MPA inhibition of PbIMPDH-B variant 411*. It counts as biochemical.
In series [5] the target is AnImdA Tyr411 substituted with Phe (Aspergillus nidulans, UniProt C8V6R6, Y186F). The series is described as follows: MPA inhibition of AnImdA variant 411*. It counts as biochemical.
The subject of series [6] is AnImdA, PcIMPDH-A and PcIMPDH-B. The series is described as follows: MPA inhibition of the MPA-sensitive fungal IMPDHs. It counts as biochemical. Conditions: range over AnImdA.
For a further series, the system named is P. chrysogenum. The series is described as follows: Spot assay to determine sensitivity towards MPA. It counts as cell-based, Penicillium chrysogenum. The following applies: CYA plates with 200 μg/ml MPA (method) / 6.2 μM MPA (legend of Figure 2A), 25°C. Put shortly: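 Strain IBT5857 spores harvested into sterile water. 10-fold serial dilutions spotted onto CYA with or without MPA, most concentrated spot ~10⁶ spores. MPA stock was 25 mg/ml in methanol, and every plate held 0.8% (v/v) methanol. Stock and plates were made just before spotting to avoid MPA degradation. Grown at 25°C; growth of dilution series scored.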

For series [7], the system named is E. coli ΔguaB expressing PbIMPDH-B. The series is described as follows: Bacterial complementation assay with MPA. It counts as cell-based. The following applies: 100 μM MPA, no guanosine. In a few lines: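 E. coli BL21(DE3) ΔguaB host (no endogenous IMPDH) carrying N-terminal His6-tagged fungal IMPDH on a pET28-derived vector. Overnight LB cultures with 25 μg/ml kanamycin; 1:20 serial dilutions spotted on M9 minimal medium with 0.5% casamino acids, 100 μg/ml L-tryptophan, 0.1% thiamin, kanamycin, 66 μM IPTG, ± 100 μM MPA; guanosine plates get 50 μg/ml. Incubated overnight at 37°C, then at room temperature; growth scored.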

The next series deals with Imd2. The following applies: Imd2 from Saccharomyces cerevisiae; cited from earlier work.
The subject of another series is Imd3. Conditions: Imd3 from Saccharomyces cerevisiae; cited from earlier work.
The conditions of series [8]: cited from earlier work.
For series [9], the target named is AnImdA (IMPDH from Aspergillus nidulans) (Aspergillus nidulans, UniProt C8V6R6). The series is described as follows: biochemical.
Series [10] deals with PcIMPDH-A (IMPDH-A from Penicillium chrysogenum) (Penicillium chrysogenum, UniProt B6HC24). The series is described as follows: biochemical.
Series [11] has as its target PcIMPDH-B (IMPDH-B from P. chrysogenum) (Penicillium chrysogenum, UniProt B6H451). The series is described as follows: biochemical.
The test system of series [12] is NC(=O)c1ccc[n+]([C@@H]2O[C@H](COP(=O)([O-])OP(=O)(O)OC[C@H]3O[C@@H](n4cnc5c(N)ncnc54)[C@H](O)[C@@H]3O)[C@@H](O)[C@H]2O)c1. The series is described as follows: cells, lysate or membranes named. Conditions: pH 8.0.

Chain of PbIMPDH-B (IMPDH-B from P. brevicompactum) (F1DBB2 whole entry): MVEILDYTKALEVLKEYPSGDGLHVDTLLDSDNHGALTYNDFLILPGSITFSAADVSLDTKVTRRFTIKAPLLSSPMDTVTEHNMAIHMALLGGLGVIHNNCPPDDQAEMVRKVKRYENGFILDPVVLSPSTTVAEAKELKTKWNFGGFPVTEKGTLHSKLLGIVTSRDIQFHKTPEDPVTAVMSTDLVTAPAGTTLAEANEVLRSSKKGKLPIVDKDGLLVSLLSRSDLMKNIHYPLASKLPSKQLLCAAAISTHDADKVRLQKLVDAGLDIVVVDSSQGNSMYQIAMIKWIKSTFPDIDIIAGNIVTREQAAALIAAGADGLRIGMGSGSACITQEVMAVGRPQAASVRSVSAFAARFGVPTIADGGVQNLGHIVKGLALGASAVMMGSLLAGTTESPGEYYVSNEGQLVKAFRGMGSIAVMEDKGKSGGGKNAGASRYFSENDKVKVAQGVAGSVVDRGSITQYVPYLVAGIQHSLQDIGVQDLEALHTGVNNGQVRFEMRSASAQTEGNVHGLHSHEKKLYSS
Chain of PbIMPDH-B Phe411 substituted with Tyr (F1DBB2 whole entry F415Y): as the sequence (F1DBB2 whole entry) above, with F415Y counted along it

Usually IC50 stands for the midpoint of a concentration-inhibition curve. Regarding `COc1c(C)c2c(c(O)c1C/C=C(\C)CCC(=O)O)C(=O)OC2` [MPA, mycophenolic acid], the “fold more resistant to MPA” value in series [1] (PbIMPDH-A versus IMPDHs from the other filamentous fungi) stood at 10 fold. Moreover, the IC50 in series [1] (read-out: IC50 (MPA), WT PbIMPDH-A, saturating IMP, half-saturating NAD^+, 25°C) was 430 ± 30 nM; in [2], 27000 ± 9000 nM; in [3] it was 160 ± 20 nM; in series [4], 25000 ± 2000 nM; in series [5], 26 ± 2 nM; in series [6], 26 to 60 nM. For the same compound, the IC50 with Imd2 is 70000 nM; in the series on Imd3, 500 nM; in series [9], 26 ± 2 nM; in series [10] it was 36 ± 4 nM; in series [11], 60 ± 10 nM. In addition, the “sensitivity towards MPA (growth of spore dilutions)” value with P. chrysogenum is “more resistant to MPA than A. nidulans”. In [7], the “growth on minimal media with MPA” value is “resistant”. Besides, the “increase of IMP concentrations in the presence of MPA” value in series [8] is 10-35 fold.
In general, Km refers to the substrate concentration at which the rate is half of its maximum. For `NC(=O)c1ccc[n+]([C@@H]2O[C@H](COP(=O)([O-])OP(=O)(O)OC[C@H]3O[C@@H](n4cnc5c(N)ncnc54)[C@H](O)[C@@H]3O)[C@@H](O)[C@H]2O)c1` [NAD^+, nicotinamide adenine dinucleotide], the Michaelis-Menten constant (Km) in series [2] (read-out: KM (NAD^+), PbIMPDH-B) was determined as 790 ± 140 µM.
One may read the kcat/Km as the second-order rate constant that governs catalysis at low substrate concentration. For the compound “AnImdA (IMPDH from Aspergillus nidulans) (Aspergillus nidulans FGSC A4)”, in [12] (other: AnImdA), the Michaelis constant (Km) is 170 ± 70 µM and the kcat/Km is listed as 4,400 ± 100 M^−1s^−1.
With “PcIMPDH-A (IMPDH-A from Penicillium chrysogenum) (Penicillium rubens Wisconsin 54-1255)”, in series [12] (other: PcIMPDH-A), the Km came to 290 ± 60 µM and the kcat/Km is 2900 ± 300 M⁻¹ s⁻¹.
For “PcIMPDH-B (IMPDH-B from P. chrysogenum) (Penicillium rubens Wisconsin 54-1255)”, in series [12] (other: PcIMPDH-B), the Michaelis constant (Km) is 640 ± 130 µM and the kcat/Km came to 11 ± 6 M⁻¹ s⁻¹.

Source of the values: article PMC4636733 (The Biochemical journal, 2012).
